Results reported in ChEMBL document CHEMBL4602710 (ACS Med Chem Lett, 2020).
Values after ≈ are worked out from the molar mass of the structure shown. Values belong to the molecule of their own block, whether it stands above or below them. Active and inactive are the calls of the source. The calls are words filed in the database; no cut-off is given here.

Tests used:
[1] = biological target: T1, Tyrosine-protein kinase SYK (Homo sapiens, UniProt P43405); test: Inhibition of SYK (unknown origin) using XL665-labeled peptide as substrate in presence of ATP measured after 30 mins by TR-FRET assay
[2] = biological target: T1, Tyrosine-protein kinase SYK; test: Inhibition of SYK in human Ramos cells assessed as reduction in antihuman IgM F(ab)2-induced phosphorylation of BLNK at Y96 residue preincubated for 1 hr followed by antihuman IgM F(ab)2 stimulation for 5 mins by MSD high bind plate assay; assay type: cell-based
[3] = biological target: T1, Tyrosine-protein kinase SYK; test: Inhibition of SYK in human whole blood assessed as reduction in anti-FCepsilonR1 mAb-induced basophil activation by measuring decrease in CD63 surface expression incubated for 60 mins followed by anti-FCepsilonR1 mAb stimulation for 20 mins by flow cytometry analysis; assay type: tissue-based
[4] = Solubility of compound at pH 7.4; assay type: physicochemical; conditions: buffer
[5] = Apparent permeability of compound in human Caco2 cells; assay type: ADME, cell-based; conditions: Caco-2
[6] = Efflux ratio of apparent permeability of compound in human Caco2 cells; assay type: ADME, cell-based; conditions: Caco-2
[7] = Distribution coefficient, logD of compound; assay type: physicochemical; conditions: octanol/water
[8] = Solubility of compound at pH 2; assay type: physicochemical; conditions: buffer
[9] = Clearance in human liver microsomes; assay type: ADME, Microsome
[10] = Oral bioavailability in rat at 5 mg/kg; assay type: ADME, organism-based; conditions: in vivo
[11] = AUC in human at 45 mg, po administered as single dose; assay type: ADME, organism-based; conditions: in vivo
Procedure, shortened: (§1)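 Healthy human volunteers given a single oral 45 mg dose, either without pretreatment or after pretreatment with 20 mg omeprazole; plasma AUC compared.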

[12] = Half life at steady state in human at 2 to 50 mg administered once daily; assay type: ADME; conditions: in vivo, read-out: t1/2ss
[13] = AUC in human at 45 mg, po administered as single dose pretreated with omeprazole; assay type: ADME, organism-based; conditions: in vivo; procedure, shortened: as §1
[14] = Fraction unbound in rat plasma; assay type: ADME, cell-free
[15] = Apparent clearance in rat hepatocytes; assay type: ADME, cell-based, Hepatocyte
[16] = Clearance in rat at 1 mg/kg, iv or 5 mg/kg, po; assay type: ADME, organism-based; conditions: in vivo
[17] = Volume of distribution at steady state in rat at 1 mg/kg, iv or 5 mg/kg, po; assay type: ADME, organism-based; conditions: in vivo, read-out: Vdss
[18] = Half life in rat at 1 mg/kg, iv or 5 mg/kg, po; assay type: ADME, organism-based; conditions: in vivo
[19] = Fraction unbound in dog plasma; assay type: ADME, cell-free, Canis lupus familiaris
[20] = test system: Hepatocyte; test: Apparent clearance in dog hepatocytes; assay type: ADME, cell-based, Canis lupus familiaris
[21] = Clearance in dog at 1 mg/kg, iv or 5 mg/kg, po; assay type: ADME, organism-based, Canis lupus familiaris; conditions: in vivo
[22] = Volume of distribution at steady state in dog at 1 mg/kg, iv or 5 mg/kg, po; assay type: ADME, organism-based, Canis lupus familiaris; conditions: in vivo, read-out: Vdss
[23] = Half life in dog at 1 mg/kg, iv or 5 mg/kg, po; assay type: ADME, organism-based, Canis lupus familiaris; conditions: in vivo
[24] = Oral bioavailability in dog at 5 mg/kg; assay type: ADME, organism-based, Canis lupus familiaris; conditions: in vivo
[25] = Fraction unbound in monkey plasma; assay type: ADME, cell-free, Macaca mulatta; conditions: rhesus monkey
[26] = test system: Hepatocyte; test: Apparent clearance in monkey hepatocytes; assay type: ADME, cell-based, Macaca mulatta; conditions: rhesus monkey
[27] = Clearance in monkey at 1 mg/kg, iv or 5 mg/kg, po; assay type: ADME, organism-based, Macaca mulatta; conditions: rhesus monkey, in vivo
[28] = Volume of distribution at steady state in monkey at 1 mg/kg, iv or 5 mg/kg, po; assay type: ADME, organism-based, Macaca mulatta; conditions: rhesus monkey, in vivo, read-out: Vdss
[29] = Half life in monkey at 1 mg/kg, iv or 5 mg/kg, po; assay type: ADME, organism-based, Macaca mulatta; conditions: rhesus monkey, in vivo
[30] = Oral bioavailability in monkey at 5 mg/kg; assay type: ADME, organism-based, Macaca mulatta; conditions: rhesus monkey, in vivo
[31] = Fraction unbound in human plasma; assay type: ADME, cell-free
[32] = Apparent clearance in human hepatocytes; assay type: ADME, cell-based, Hepatocyte
[33] = AUC in dog pretreated with famotidine; assay type: ADME, Canis lupus familiaris; conditions: in vivo
[34] = AUC in dog pretreated with pentagastrin; assay type: ADME, Canis lupus familiaris; conditions: in vivo
[35] = biological target: Tyrosine-protein kinase JAK2 (Homo sapiens, UniProt O60674); test: Inhibition of wild-type human partial length JAK2 JH1 catalytic domain (A829 to G1132 residues) expressed in mammalian expression system by Kinomescan method
[36] = test system: Mus musculus; test: Protective activity in NZBWF1/J mouse SLE model assessed as reduction in proteinuria at 0.25%, po administered daily for 12 weeks measured weekly from week 28-40; assay type: functional, organism-based
Procedure, shortened: (§2)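 Spontaneous lupus model in NZB/W F1 mice, treated for 12 weeks. Proteinuria score followed from weeks 28–40; survival assessed at week 40.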

[37] = test system: Mus musculus; test: Protective activity in NZBWF1/J mouse SLE model assessed as increase in animal survival rate at 0.25%, po administered daily for 12 weeks measured at week 40; assay type: functional, organism-based; procedure, shortened: as §2
[38] = Toxicity in human assessed as adverse events at 2 to 50 mg administered as single dose; conditions: in vivo
Procedure, shortened: (§3)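 Healthy human volunteers received single doses of 2–50 mg or multiple doses of 15–50 mg; adverse events and laboratory abnormalities recorded.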

[39] = Toxicity in human assessed as clinical abnormalities at 2 to 50 mg administered as single dose; conditions: in vivo; procedure, shortened: as §3
[40] = Toxicity in human assessed as adverse events at 15 to 50 mg administered as multiple doses; conditions: in vivo; procedure, shortened: as §3
[41] = Toxicity in human assessed as clinical abnormalities at 15 to 50 mg administered as multiple doses; conditions: in vivo; procedure, shortened: as §3

Sequence of Tyrosine-protein kinase JAK2 (O60674 whole entry, the tested form may be a part): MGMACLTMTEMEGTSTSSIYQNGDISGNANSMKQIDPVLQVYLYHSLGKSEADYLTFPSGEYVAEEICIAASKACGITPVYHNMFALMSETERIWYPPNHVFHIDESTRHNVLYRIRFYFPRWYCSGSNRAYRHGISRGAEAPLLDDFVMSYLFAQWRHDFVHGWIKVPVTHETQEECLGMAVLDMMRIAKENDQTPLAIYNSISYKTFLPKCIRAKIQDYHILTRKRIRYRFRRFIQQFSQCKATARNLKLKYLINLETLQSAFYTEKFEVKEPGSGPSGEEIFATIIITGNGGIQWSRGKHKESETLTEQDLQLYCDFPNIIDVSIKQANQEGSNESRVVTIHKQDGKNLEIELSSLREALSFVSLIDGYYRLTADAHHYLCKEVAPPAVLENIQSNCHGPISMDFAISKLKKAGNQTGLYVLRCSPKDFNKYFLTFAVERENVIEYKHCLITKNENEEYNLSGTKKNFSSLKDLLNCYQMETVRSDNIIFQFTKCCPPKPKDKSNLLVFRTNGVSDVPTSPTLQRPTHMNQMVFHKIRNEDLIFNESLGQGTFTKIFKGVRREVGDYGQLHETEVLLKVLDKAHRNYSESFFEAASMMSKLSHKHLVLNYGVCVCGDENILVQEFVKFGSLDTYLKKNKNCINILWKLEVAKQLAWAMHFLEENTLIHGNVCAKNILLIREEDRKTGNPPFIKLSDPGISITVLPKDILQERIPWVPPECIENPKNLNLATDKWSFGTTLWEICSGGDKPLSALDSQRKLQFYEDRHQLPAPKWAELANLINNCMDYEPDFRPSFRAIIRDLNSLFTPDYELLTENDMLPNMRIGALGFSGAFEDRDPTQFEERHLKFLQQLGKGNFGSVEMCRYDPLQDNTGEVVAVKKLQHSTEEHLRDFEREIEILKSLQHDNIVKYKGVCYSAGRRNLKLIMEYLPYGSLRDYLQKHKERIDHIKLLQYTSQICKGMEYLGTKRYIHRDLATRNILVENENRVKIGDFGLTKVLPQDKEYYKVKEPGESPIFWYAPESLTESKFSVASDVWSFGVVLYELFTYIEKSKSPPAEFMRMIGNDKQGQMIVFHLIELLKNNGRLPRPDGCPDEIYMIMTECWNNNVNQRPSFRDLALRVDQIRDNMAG

SMILES: CN(C)C[C@@H]1CN(c2ccc(Nc3nc(-c4ccc5cn[nH]c5c4)cn4ccnc34)cc2)CCO1
- IC50 [1]: 0.9 nM
- EC50 [2]: 109 nM
- EC50 [3]: 231 nM
- solubility [4]: 78 µM (≈ 36.5 µg/mL)
- Papp [5]: 0.5 ×10⁻⁶ cm/s
- efflux ratio [6]: 29
- logD [7]: 1.9 to 2.7
- solubility [8]: 90 µM (≈ 42.2 µg/mL)
- CLhep predicted [9]: 3.83 mL/min/kg
- bioavailability [10]: 2%

SMILES: c1cn2cc(-c3cnc4c(n3)NCCO4)nc(Nc3ccc(N4CCN(C5COC5)CC4)cc3)c2n1
- IC50 [1]: 7.8 nM
- EC50 [2]: 86 nM
- EC50 [3]: 79 nM
- solubility [4]: 99 µM (≈ 48.1 µg/mL)
- Papp [5]: 11 ×10⁻⁶ cm/s
- efflux ratio [6]: 3
- solubility [8]: > 100 µM
- CLhep predicted [9]: < 1.83 mL/min/kg
- bioavailability [10]: 21%

SMILES: Nc1cncc(-c2cn3ccnc3c(Nc3ccc(N4CCN(C5COC5)CC4)cc3)n2)n1 [LANRAPLENIB]
- AUC [11]: 6.19 µM·h
- half-life [12]: 21.3 to 24.6 h
- AUC [13]: 6.46 µM·h
- solubility [4]: 99 µM (≈ 43.9 µg/mL)
- logD [7]: 1.3
- solubility [8]: > 100 µM
- CLhep predicted [9]: < 1.83 mL/min/kg
- fraction unbound [14]: 0.118
- CLH(app) [15]: 23.3 mL/min/kg
- clearance [16]: 29.5 mL/min/kg
- Vd [17]: 2.5 L/kg
- half-life [18]: 3.7 h
- fraction unbound [19]: 0.385
- bioavailability [10]: 60%
- CLH(app) [20]: 4.67 mL/min/kg
- clearance [21]: 5.5 mL/min/kg
- Vd [22]: 1.6 L/kg
- half-life [23]: 5.3 h
- bioavailability [24]: 100%
- fraction unbound [25]: 0.322
- CLH(app) [26]: 4.67 mL/min/kg
- clearance [27]: 9.67 mL/min/kg
- Vd [28]: 1.3 L/kg
- half-life [29]: 2.3 h
- bioavailability [30]: 100%
- fraction unbound [31]: 0.204
- CLH(app) [32]: 0.83 mL/min/kg
- AUC [33]: 10.2 µM·h
- AUC [34]: 8.8 µM·h
- IC50 [35]: 120 nM
- Activity [36]: Active
- Activity [37]: Active
- Activity [38]: Non-Toxic
- Activity [39]: Non-Toxic
- Activity [40]: Non-Toxic
- Activity [41]: Non-Toxic

More lines, now with the values ahead:

- IC50 [1]: 8.4 nM
- EC50 [2]: 46.8 nM
- EC50 [3]: 89 nM
- solubility [4]: > 100 µM
- solubility [8]: > 100 µM
- CLhep predicted [9]: 4.17 mL/min/kg
- bioavailability [10]: 38%
SMILES: c1cn2cc(-c3cnc4c(c3)NCCO4)nc(Nc3ccc(N4CCN(C5COC5)CC4)cc3)c2n1

- IC50 [1]: 13.4 nM
- EC50 [2]: 286 nM
- EC50 [3]: 309 nM
- solubility [4]: < 1 µM
- Papp [5]: 2.7 ×10⁻⁶ cm/s
- efflux ratio [6]: 5.8
- solubility [8]: > 100 µM
- CLhep predicted [9]: 3 mL/min/kg
SMILES: c1cn2cc(-c3cnc4nc[nH]c4c3)nc(Nc3ccc(N4CCN(C5COC5)CC4)cc3)c2n1

- IC50 [1]: 17.3 nM
- EC50 [2]: 47 nM
- EC50 [3]: 90 nM
- solubility [4]: 49 µM (≈ 22.9 µg/mL)
- Papp [5]: 0.4 ×10⁻⁶ cm/s
- efflux ratio [6]: 38
- solubility [8]: > 100 µM
- CLhep predicted [9]: < 1.83 mL/min/kg
SMILES: c1cn2cc(-c3ccc4nc[nH]c4c3)nc(Nc3ccc(N4CCN(C5COC5)CC4)cc3)c2n1

- IC50 [1]: 9.2 nM
- EC50 [2]: 53 nM
- EC50 [3]: 385 nM
- solubility [4]: < 1 µM
- Papp [5]: 5.5 ×10⁻⁶ cm/s
- efflux ratio [6]: 2.9
- logD [7]: 1.9 to 2.7
- solubility [8]: > 100 µM
- CLhep predicted [9]: 3 mL/min/kg
- bioavailability [10]: 42%
SMILES: c1cn2cc(-c3ccc4cn[nH]c4c3)nc(Nc3ccc(N4CCN(C5COC5)CC4)cc3)c2n1

- IC50 [1]: 61.6 nM
- EC50 [2]: 68 nM
- EC50 [3]: 824 nM
- solubility [4]: 2 µM (≈ 0.847 µg/mL)
- logD [7]: 1.9 to 2.7
- solubility [8]: 25 µM (≈ 10.6 µg/mL)
- CLhep predicted [9]: 5.33 mL/min/kg
SMILES: c1cn2cc(-c3ccc4cn[nH]c4c3)nc(Nc3ccc(N4CC5CC(C4)O5)cc3)c2n1
